# CendR NRP1 mod: modulators of CendR peptide binding to NRP-1, primary screen, biochemical, fluorescence polarization, uHTS; Neuropilin-1 (Homo sapiens), O14786; FAM-RPARPAR peptide binding to NRP-1; AID 602438, 2012; inhibition, % at 25 µM; actives 0.85% (n = 360,000);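 active = inhibition or corrected inhibition above about 18%, plus a signal ratio from 0.5 to 1.5, limit read from the data, passing the limit was not always enough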
# KLK7 zymogen act: proKLK7 zymogen activators, primary screen, biochemical, fluorescence intensity; purified proKLK7, EDANS-DABCYL substrate fluorescence; 100% is mature enzyme control, 0% vehicle; activation, % at 7 µM; Kallikrein-7 (Homo sapiens), P49862; AID 652039, 2013; actives 0.9% (n = 370,000);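 active = activation above the mean of all tested compounds plus 3 SD, computed per campaign excluding outliers beyond control limits, cut at about 13% in these data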
# Target sequence (P49862 whole entry, looked up): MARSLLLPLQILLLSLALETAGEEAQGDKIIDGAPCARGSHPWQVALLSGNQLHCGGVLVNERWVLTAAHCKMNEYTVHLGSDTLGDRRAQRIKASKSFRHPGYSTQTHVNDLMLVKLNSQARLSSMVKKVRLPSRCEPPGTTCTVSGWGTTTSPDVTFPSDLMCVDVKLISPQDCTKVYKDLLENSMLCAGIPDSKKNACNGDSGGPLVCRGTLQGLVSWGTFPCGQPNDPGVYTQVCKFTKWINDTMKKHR
# Tn6 DDE FP: inhibitors of Tn6 peptide binding to fibrin DD(E), primary screen, biochemical, fluorescence polarization, human fibrin, Tn6 probe. Fibrinogen beta chain (Homo sapiens), P02675. Fibrin DD(E) TRITC-Tn6 fluorescence polarization displacement. inhibition, % at 8.3 µM. actives 0.21% (n = 370,000);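 active = inhibition above a per-campaign cutoff: mean of compounds within control limits plus 3 SD, cut at about 15% in these data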
# CRFBP-R2 block: antagonists of CRF-BP/CRF-R2 complex, primary screen, cell-based, HEK293, calcium dye fluorescence, uHTS; CRF-induced calcium fluorescence; inhibition, % at 11.8 µM; actives 0.59% (n = 350,000); AID 588475, 2011;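 active = inhibition of the ligand-induced calcium signal above about 50% at the single tested concentration, limit read from the data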
# Tn7 DDE FP: inhibitors of Tn7 peptide binding to fibrin DD(E), primary screen, biochemical, fluorescence polarization, human fibrin, Tn7 probe. inhibition, % at 8.3 µM. Fibrinogen beta chain (Homo sapiens), P02675. FP displacement of FITC-Tn7 peptide from fibrin DD(E); 0% = median of compound wells per plate. actives 0.13% (n = 370,000);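 active = inhibition above the mean of compounds falling within the control limits plus 3 SD of them, cut at about 14% in these data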
#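 System: human fibrin DD(E); quantity: Fibrin-DD(E) at 2 µM final; also added: fluorescent Tn7 probe at 0.1 µM; compound dosing: single nominal test concentration of 8.3 µM per compound; schedule: 10 min preincubation, 3 h with tracer, room temperature; detection: fluorescence polarization of the labelled Tn7 tracer; repeats: one replicate per compound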
# CRFBP-R2 agonist: agonists of CRF-BP/CRF-R2 complex, primary screen, cell-based, HEK293, calcium dye fluorescence, uHTS. actives 0.46% (n = 350,000). activation, % at 13.2 µM. CRF-binding protein / CRF receptor 2 complex (human). calcium dye fluorescence (FLIPR); percent of saturating CRF peptide response. AID 588473, 2011;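 active = activation of at least 50%, plus an integration ratio under a set limit after plate pattern correction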
# A number is an active result; n = inactive; x = no result given. In the library only some 2.9% were active in any assay of this set; here they are far more common.
SMILES,CendR NRP1 mod,KLK7 zymogen act,Tn6 DDE FP,CRFBP-R2 block,Tn7 DDE FP,CRFBP-R2 agonist
O=C(Nc1nnc(CCN2CCOCC2)s1)C1CCCCC1,37,n,n,n,n,n
Cc1ccc(-c2nc3cc(N)ccc3o2)cc1Br,n,n,n,n,n,n
O=C(NCCCn1ccnc1)c1ccc(Cl)c(S(=O)(=O)N2CCOCC2)c1,35,n,n,n,n,n
CCN(c1cccc(C)c1)S(=O)(=O)c1ccc(-n2cccn2)cc1,22,n,n,n,n,n
CCCS(=O)(=O)N1CCCC(C(=O)NC2CCCC(C)C2C)C1 (stereo not drawn),n,n,n,n,n,n
COc1cccc(/C=C2\CC3(OC(=O)C4CCCC4)CCCN2C3)c1 (stereo not drawn),x,n,n,x,n,x
O=C(O)CSc1nnc(COc2cccc3cccnc23)n1-c1cccc(C(F)(F)F)c1,x,n,n,n,n,n
Cc1cc(S(=O)(=O)Nc2ccc(C(=O)NCC3(N(C)C)CCCCC3)cc2)ccc1F,n,n,n,n,n,n
Cc1cccc(C)c1OCCN1CCCC1,27.6,n,n,n,n,n
O=C(Nc1ccccc1N1CCOCC1)c1ccc(N2CCCC2=O)cc1,25.4,n,n,n,n,n
COc1ccc(C(=O)O/N=C(\N)c2ccccc2)c(OC)c1,18,n,n,n,n,n
CCc1oc2ccccc2c1C(=O)c1cc(Br)c(O)c(Br)c1,n,n,n,55,n,n
Cc1sc2nc(SCC(=O)c3ccc(O)c(O)c3)n(C)c(=O)c2c1C,x,n,n,x,n,x
Cc1onc(-c2ccccc2)c1CNC(=O)CN1C(=O)c2ccccc2C1=O,n,n,n,109,n,n
CC/C(=N\OC(=O)c1ccc(OC(C)C)cc1)c1ccc(C)cc1,n,n,n,n,n,n
O=S(=O)(NCc1csc(-c2cccs2)n1)c1cccs1,35,n,n,n,n,n
CCOc1ccc(S(=O)(=O)N2CCN(C(=O)c3sccc3C)CC2)cc1,27.4,n,n,n,n,n
NC(=O)[C@H]1CC2(CC(c3cccc(NC(=O)CC(c4ccccc4)c4ccccc4)c3)=NO2)CN1C(=O)c1ccccc1C(=O)c1ccccc1 (stereo partly drawn),n,n,n,n,n,n
Cc1[nH]c(C)c(S(=O)(=O)N2CCN(c3cccc(Cl)c3)CC2)c1C(=O)N1CCCC1,n,n,n,n,n,n
CC(C)C[C@H](NC(=O)OC(C)(C)C)c1nnc(SCc2cccc(F)c2)o1,44,n,n,n,n,n
COc1cc(C(=O)N2CCN(c3ccc([N+](=O)[O-])cc3)CC2)ccc1OCc1c(C)noc1C,19,n,n,n,n,n
COC(=O)C1=C(C)NC(=O)NC1c1ccc(N2CCC(c3ccccc3)=N2)cc1 (stereo not drawn),n,n,n,n,n,n
O=C(CS(=O)(=O)c1ccccc1)N1CCc2ccccc21,n,n,n,n,n,n
CCOC(=O)[C@@]12CN(C(=O)OC(C)(C)C)CC=C1N(Cc1ccc(OC)cc1)C(=O)[C@H]2CC(=O)NCCCCc1ccccc1,x,n,n,x,n,x
CN1C(=O)C2(N=c3ccccc3=N2)c2ccccc21,n,x,x,68,x,n
SMILES,CendR NRP1 mod,KLK7 zymogen act,Tn6 DDE FP,CRFBP-R2 block,Tn7 DDE FP,CRFBP-R2 agonist
COc1ccc(C2/C=C\CN3CCC[C@H]3C(=O)N2Cc2ccc(F)cc2)cc1 (stereo partly drawn),n,n,n,n,n,n
Cn1c(CO)nc2cc(N)ccc21,n,n,n,n,n,n
O=C1[C@H]2[C@H](C=CC[C@H]2C(=O)N2CCN(c3ccccc3)CC2)CCN1Cc1ccccc1,28,n,n,n,n,n
COc1cc(C2Nc3cccc4cccc(c34)N2)cc(OC)c1OC(C)=O,25.3,n,n,n,n,n
O=C(COc1ccc2ccccc2c1)Nc1cccc(C(=O)Nc2ccccc2C(=O)O)c1,n,n,n,59.4,n,n
Clc1ccc(-n2c(Cc3cccs3)nnc2SC/C=C/c2ccccc2)cc1,x,n,n,x,n,x
COc1ccc(-c2cc(=O)c3cc(OC)ccc3o2)cc1,n,n,n,n,n,n
CN(C)c1ccc(N2[C@@H](CC(=O)O)c3cc(C(F)(F)F)ccc3S2(=O)=O)cc1,25,n,n,n,n,n
CC(C)(C)OC(=O)NCc1cc(F)ccc1/C=C/S(=O)(=O)NCc1ccccc1,x,n,n,x,n,x
C[C@@H](NC(=O)c1nc[nH]c1C(=O)NC1CCN(C(=O)OC(C)(C)C)CC1)c1ccccc1,22.4,n,n,n,n,n
C=CCN1C(=O)N/C(=C/c2ccc(N3CCOCC3)o2)C1=O,x,n,n,x,n,x
CC(C)=CCC/C(C)=C/CNC(=O)C[C@H]1C[C@H](C(=O)N(C(C)C)C(C)C)[C@@]2(C)c3[nH]c4ccc(Cl)cc4c3CCN2C1=O,27,n,n,n,n,n
CC1=CC(C)(C)N(C(=O)c2ccccc2)c2ccccc21,n,n,n,n,n,n
CC(=O)Nc1cccc(-c2csc(NCc3ccccc3)n2)c1,26,n,n,n,n,n
O=C1CCN(Cc2cccnc2)CCN1[C@H](CO)c1ccccc1,22.0,n,n,n,n,n
CCOc1ccc(NS(=O)(=O)c2ccc(C(=O)NCC3(N4CCCCC4)CCCCC3)cc2)cc1,n,n,n,n,n,62
COC(=O)N1C[C@H](OC)[C@H]2C[C@@H]1c1ccccc1O2,x,n,n,x,n,x
COc1ccccc1-c1cc(C(=O)O)c2c(=O)n(C)c(=O)n(Cc3ccccc3)c2n1,n,n,n,n,n,n
O=c1cc(C(F)(F)F)[nH]c2ccc(OC(F)(F)F)cc12,n,n,n,69,n,n
CSCCC(NC(=O)c1ccco1)C(=O)N1CC=C(c2ccccc2)CC1 (stereo not drawn),n,n,n,n,n,53
CN(C(=O)COC(=O)c1ccccc1SCC(=O)N1CCCC1)C1CCS(=O)(=O)C1 (stereo not drawn),20,n,n,n,n,n
COc1ccc(CNc2n[nH]c(NCc3ccc(OC)c(OC)c3)n2)cc1OC,19.5,n,n,n,n,n
COC(=O)[C@]12C[C@H](CC(=O)NCC3CCCCC3)C(=O)N(Cc3ccc4c(c3)OCO4)C1=C[C@H](C(C)C)O[C@@H]2C1CC1,x,n,n,x,n,x
CNC(=S)Nc1ccc(N2CCCC2)c(S(=O)(=O)Nc2ccc(OC)cc2)c1,42,n,n,n,n,n

# High-throughput results (PubChem)
